Results published in PubChem BioAssay AID775 (SRMLSC, 2007).
Out of some 130,000 compounds screened, about 900 (0.69%) were called active.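 The calls were made as follows: active = inhibition above a set limit, placed 3 SD over the median of all compounds (cut at about 26% in these data); inactive = the rest.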 The full list was thinned out, with actives kept by preference.

Assay: rescue of nicotinamide-shortened yeast lifespan – S. cerevisiae, OD615, primary screen (AID 775);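 also: 0% = nicotinamide-treated wells and 100% = cells grown without nicotinamide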
Conditions: S. cerevisiae growth with nicotinamide, at 10 µM, active compounds read high, deaD strain in restrictive glucose medium
Summary of the method: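 Test system – modified budding yeast, DeaD strain · Compound – single dose 10 µM compound, 0.25% DMSO · Times – culture preincubation 4 h, compound exposure 48 h, both 30 °C · Detection – optical density (absorbance) at 615 nm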

Compound	inhibition of the nicotinamide effect
COCCn1c(=O)[nH]c(=O)c2cc(C(=O)c3cc(OC)ccc3O)cnc21	-5.05% (inactive)
C/C(=N/NC(=O)CSc1ccccn1)c1ccc([N+](=O)[O-])cc1	1.62% (inactive)
CCn1ncc(CNC(=O)C2(C)CC2(Br)Br)c1C (centres undefined)	9.74% (inactive)
O=C(OC1CCOC1=O)c1cccc(S(=O)(=O)Nc2ccc(F)cc2)c1 (centres undefined)	1.4% (inactive)
CC1Cc2ccccc2N1C(=O)Cn1cnc2ccccc2c1=O (centres undefined)	55.5% (active)
Cc1ccc(CC(=O)Nc2ccc(OC(F)F)c(Cl)c2)cc1C	0.1% (inactive)
Cc1[nH]c2ccccc2c1/C=N\NC(=O)Cn1nnc(-c2ccccc2)n1	1.83% (inactive)
COc1ccccc1C1CC(=O)n2c(nc(-c3ccccc3)c2-c2ccccc2)S1 (centres undefined)	0.78% (inactive)
CCC1=NN(C(=O)Cc2ccc([N+](=O)[O-])cc2)C(O)(c2ccc(Br)cc2)C1 (centres undefined)	3.83% (inactive)
CC(C)(C)c1ccc(/C=C/C(=O)Nc2ncccn2)cc1	-2% (inactive)
CNC(=O)/C(C#N)=C/c1c(F)cccc1Cl	43.1% (active)
COC(=O)C1=CN(C)C=C(C(=O)OC)C1c1ccc(Cl)cc1Cl	-5.36% (inactive)
COc1ccc(-n2c(=S)[nH]c3sc4c(c3c2=O)CCc2ccccc2-4)cc1	8.03% (inactive)
O=C1/C(=C\c2cccnc2)CN(Cc2ccccc2)C/C1=C\c1cccnc1	54.9% (active)
COc1cc(NC(=S)NNC(=O)CC(C)C)c(OC)cc1Cl	0.62% (inactive)
O=C(CSc1ccccn1)Nc1nc2c(ccc3ccccc32)s1	-4.27% (inactive)
Cc1ccc(NN=C2C(=O)OC(C)(C)OC2=O)c(C)c1	-2.15% (inactive)
CCCCSc1[nH]c(=O)c(C(=O)OCC)cc1C#N	35.7% (active)
Cc1cc(/C=C(/C#N)C(=O)Nc2ccc(Cl)cc2)c(C)n1-c1cccnc1	0.59% (inactive)
COc1ccc(C(=O)NNS(=O)(=O)c2ccc(C)cc2)cc1	3.8% (inactive)
CCCN1C(=O)C(Cc2nc3ccccc3c(=O)n2-c2ccccc2)c2cc(C)ccc21 (centres undefined)	38.7% (active)
COC(=O)C1=C(NC(=O)C(C)(C)C)CCS1	-1.21% (inactive)
CCCn1c(=O)c2c(C(F)(F)F)cc(-c3cccs3)nc2n(CCC)c1=O	3.84% (inactive)
NC(=S)N/N=C/c1coc2cc(Cl)ccc2c1=O	38.1% (active)

Compound	inhibition of the nicotinamide effect
O=C(/C=C/c1ccccc1[N+](=O)[O-])NCC1CCCO1 (centres undefined)	1.94% (inactive)
O=C(C(Cl)Cl)N1CCN(c2ccccn2)CC1	1.15% (inactive)
COc1ccc(C(CC(=O)Nc2ccc(C)cc2)NC(=O)C(F)(F)F)cc1 (centres undefined)	-0.39% (inactive)
O=C(/C=C/NCc1ccc(F)cc1)c1ccccc1	26.6% (active)
CC12CCC(C(=O)N(c3cccc(Cl)c3)C1=O)C2(C)C (centres undefined)	3.45% (inactive)
Cc1c(NC(=S)NCc2ccc(F)cc2)cccc1[N+](=O)[O-]	0.2% (inactive)
O=C(COC(=O)/C=C/c1nc2ccccc2s1)Nc1ccccc1Oc1ccccc1	-1.04% (inactive)
Cc1cccc(N2CCN(C(=O)c3cccc(S(=O)(=O)N4CCc5ccccc5C4)c3)CC2C)c1 (centres undefined)	9.33% (inactive)
COc1ccc(-c2cc(C(F)(F)F)nc(S(C)(=O)=O)n2)cc1OC	48.9% (active)
O=C(NCCc1ccccc1)C1CCC(Cn2c(=O)c3ccccc3n(Cc3cccnc3)c2=O)CC1 (centres undefined)	0.76% (inactive)
CC(CC(=O)N1CCN(c2ccccc2)CC1)c1ccccc1 (centres undefined)	-11.3% (inactive)
S=C(NCCc1ccccc1)NCC1CCCO1 (centres undefined)	1.76% (inactive)
O=C(CN1C2=NCCN2c2ccccc21)c1cccs1	0.42% (inactive)
COc1ccc(C(=O)COC(=O)c2ccc3ccccc3n2)cc1	-4.94% (inactive)
CCOc1ccc(S(=O)(=O)N(CC(=O)O)c2ccccc2)cc1	-6.31% (inactive)
CCOC(=O)NN1C(=O)c2ccccc2NC1c1cccc(O)c1 (centres undefined)	-1.57% (inactive)
CCn1nc(C(=O)OCC(=O)N2c3ccccc3CC2C)c2ccccc2c1=O (centres undefined)	-14.7% (inactive)
CC12CN3CC(C)(CN(C1)C3c1ccc(Cl)cc1Cl)C2=O (centres undefined)	30.1% (active)
Cc1cc(C(=O)N/N=C/c2cc([N+](=O)[O-])cc(C)c2O)n[nH]1	-1.48% (inactive)
O=C(O)c1cccc2c1C(=O)N(C1CCCCC1)C2	63.7% (active)
O=C(Nc1ccc2ccccc2c1)/C(=C\c1ccc2c(c1)OCO2)NC(=O)c1ccco1	2.64% (inactive)
CCC(=NC1CC(C)(C)NC(C)(C)C1)C1=C(O)CC(C)(C)CC1=O	36.4% (active)
CC(=O)c1cc(C#N)c(SCC(=O)C(C)(C)C)nc1C	-19% (inactive)
COC(=O)C1=NNC2(c3ccc(C)cc3)C(=O)N(c3cccc(C)c3C)C(=O)C12 (centres undefined)	14.3% (inactive)

Compound	inhibition of the nicotinamide effect
COC(=O)c1cn(C)c2ccc(S(=O)(=O)N3CC(C)CC(C)C3)cc2c1=O (centres undefined)	-19.7% (inactive)
O=C(CCCN1C(=O)/C(=C/c2ccco2)SC1=S)Nc1ccccc1	4.28% (inactive)
Cc1ccc2nc(-c3cccnc3)c(NC3CCCC3)n2c1	-2.42% (inactive)
O=C(COC(=O)c1cc(=O)[nH]c2ccccc12)Nc1nc(-c2cccc(Br)c2)cs1	-0.45% (inactive)
CC(=O)c1c(O)cc2n(c1=O)-c1ccc(Cl)cc1C2(C)C	50.9% (active)
CCOc1ccccc1/C=c1\sc2nc(-c3ccco3)nn2c1=O	21.5% (inactive)
CC(C)Cc1nn2c(=O)cc(O)nc2s1	47.1% (active)
CC1(c2ccccc2)CC(C)(C)N(C(=O)c2cc([N+](=O)[O-])cc([N+](=O)[O-])c2)c2ccccc21 (centres undefined)	-0.09% (inactive)
O=C(/C=C/c1ccc([N+](=O)[O-])cc1)NCCSCc1ccco1	-1.15% (inactive)
O=C(CCCO)N/N=C/c1cc(Br)ccc1O	25% (inactive)
CN(C)C(CNC(=O)c1ccc(S(=O)(=O)NCc2ccco2)cc1)c1ccccc1 (centres undefined)	3.63% (inactive)
O=C(N/N=C/c1ccccn1)C12CC3CC(CC(C3)C1)C2	3.48% (inactive)
O=C(NCCOCc1ccc(Cl)cc1)c1ncn[nH]1	1.27% (inactive)
Cc1cc(C(=O)NNC(=S)Nc2ccccc2C)cs1	4.51% (inactive)
Cc1ccccc1N/C(SCc1ccc(Cl)cc1)=C(/C#N)C(N)=O	1.27% (inactive)
CCN(CC)S(=O)(=O)c1cccc(-c2n[nH]c(=S)n2/N=C/c2ccc(C(=O)OC)cc2)c1	-2.04% (inactive)
COc1cc(C(=O)Nc2cc(C(F)(F)F)ccc2N2CCOCC2)ccc1O	-3.94% (inactive)
S=C1Nc2cc(Cl)ccc2Sc2ccccc21	2.87% (inactive)
Cc1cccc(N=C2NN=C(c3c[nH]c4ccccc34)CS2)c1	5.95% (inactive)
Cc1ccc2c(CC(=O)NCc3cccs3)coc2c1	-1.73% (inactive)
CCOC(=O)C(C)Sc1nnc(CSc2nc3nc(C)cc(C)n3n2)o1 (centres undefined)	-1.15% (inactive)
O=C(CN1C(=O)CCC1=O)Nc1ccc(S(=O)(=O)N2CCOCC2)cc1	-14.7% (inactive)
Cc1cc(=O)[nH]c(SCC(N)=O)c1C#N	-13.6% (inactive)
Cc1cc(C(=O)COc2ccccc2[N+](=O)[O-])c(C)n1-c1cccc(S(=O)(=O)N2CCOCC2)c1	1.02% (inactive)

Compound	inhibition of the nicotinamide effect
CCOC(=O)c1c(NC(=O)C2(C)Cc3ccccc3C(=O)O2)sc2c1CCCC2 (centres undefined)	1.18% (inactive)
CCOc1ccc2nc(C(=O)N3CCCC(C)C3)sc2c1 (centres undefined)	-4.7% (inactive)
Cc1c(C2=CCN(S(=O)(=O)c3ccc(Cl)cc3)CC2)c2ccccc2n1C	2.05% (inactive)
O=C1Cc2ccccc2Sc2ccc(Cl)cc21	38.7% (active)
CCCCN(C)c1ccc([N+](=O)[O-])cc1	0.62% (inactive)
NC(=O)c1ccccc1N=Cc1ccc2ccccc2c1	8.87% (inactive)
CNC(=S)N1CCN(c2ccccn2)CC1	1.57% (inactive)
CCOC12CC(C)(C)CC(C)(CC3=C1C(=O)CC(C)(C)C3)C2 (centres undefined)	7.4% (inactive)
COc1cccc(NC(=O)CC(c2ccc(OC(C)C)cc2)c2ccccc2OC)c1 (centres undefined)	9.84% (inactive)
CCCCN(CC)C(=O)c1ccc2c(c1)OCO2	-2.79% (inactive)
Cc1ccccc1C(OCCN(C)C)C1CCCCC1 (centres undefined)	-0.42% (inactive)
O=C1OC(c2ccc(Cl)cc2)=N/C1=C\c1cccnc1	20.7% (inactive)
Cc1ccc2sc(NNC(=O)c3ccc4c(c3)OCCO4)nc2c1C	0% (inactive)
O=C(CS(=O)(=O)Cc1ccccc1)NCC1CCCO1 (centres undefined)	46.3% (active)
Cc1ccc(-c2nnc(SCC(=O)N/N=C/c3cccs3)n2-c2ccc(C)cc2)cc1	-1.13% (inactive)
Oc1ccc(Cl)cc1/C=N/c1nc2ccccc2[nH]1	6.53% (inactive)
O=C(OCc1ccc(Br)cc1)c1cccc(-c2nnc(-c3ccccc3)o2)c1	10.4% (inactive)
O=S(=O)(NCCSc1ccccn1)c1ccc(Cl)cc1	10.5% (inactive)
CC1(C)CC(=O)C=C(NC2CC(C)(C)NC(C)(C)C2)C1	5.33% (inactive)
Cc1ccc(NC(=O)CCC(=O)N/N=C/c2ccco2)c(C)c1	0.43% (inactive)
COc1ccc(/C=N/NC(=O)c2ccc(Cl)cc2)cc1COC(C)=O	-4.25% (inactive)
COc1cc(OC)nc(S(C)(=O)=O)n1	2.39% (inactive)
